# Measurements collected from several papers.
# Each line is one published result; the experiments were not run side by side.
# Target: Cyclin-dependent kinase 13 (CDK13, Homo sapiens, UniProt Q14004)
Compound,observed,technique,tested at,remaining binding [%]
N[C@H]1CCN(c2nccc(-c3cnn4ncccc34)n2)C1,binding,,1 µM,64
CNC(=O)[C@@H]1CC[C@@H](n2c(-c3ccc4cnccc4c3)nc3ccc(C(=O)NCc4cccc(C(N)=O)c4)cc32)C1,binding,competition with immobilised ligand,1 µM,100
CC1CCCN1c1nccc(-c2cnn3ncccc23)n1 (stereo not shown),binding,,1 µM,100
O=C(NCCCN1CCOCC1)c1ccc(Nc2nccc(-c3cc4ccccc4s3)n2)cc1,binding,competition with immobilised ligand,1 µM,68
CC(=O)C1=C(C)N(c2cccc(C(F)(F)F)c2)C(=O)N[C@@H]1c1ccc(C#N)nc1,cell-free assay,competition with immobilised ligand,1 µM,100
COc1ccnn2ncc(-c3ccnc(N(C)C)n3)c12,binding,,1 µM,69
FC(F)(F)Oc1cccc(-c2cnc3ccc(-c4ccncc4)nn23)c1,cell-free assay,competition with immobilised ligand,5 µM,99
O=C(c1ccc(Nc2ncc(Cl)c(-c3cc4ccccc4s3)n2)cc1)N1CCC(N2CCCC2)CC1,binding,competition with immobilised ligand,1 µM,36
C[C@H]1CCN(c2nccc(-c3cnn4ncccc34)n2)C1,binding,,1 µM,84
CCCCN(CCCC)C(=O)CN1C[C@H](c2cc(OC)c3c(c2)OCO3)[C@@H](C(=O)O)[C@@H]1CC(C)(C)CCC,cell-free assay,competition with immobilised ligand,1 µM,52.5
CN(CCCC(F)(F)F)c1nccc(-c2cnn3ncccc23)n1,binding,,1 µM,100
Cc1c[nH]c2nccc(Oc3c(F)cc(Nc4cc(Cl)nc(N)n4)cc3F)c12,cell-free assay,competition with immobilised ligand,0.1 µM,73
CN(C)c1nccc(-c2cnn3ncccc23)n1,binding,,1 µM,84
CC(=O)c1c(NS(C)(=O)=O)c2cc(-c3ccc(Cl)cc3)c(-c3ccc(Cl)cc3Cl)nc2n(C)c1=O,cell-free assay,competition with immobilised ligand,1 µM,96
O=C(c1ccc(Nc2nccc(-c3cc4ccccc4s3)n2)cc1)N1CCC(N2CCCC2)CC1,binding,competition with immobilised ligand,1 µM,92
COCCOc1nc(-c2ccc(Cl)nc2)nc2c1CN(C(=O)c1ncn3ccccc13)CC2,cell-free assay,competition with immobilised ligand,0.1 µM,100
c1cncc(-c2cccc(Nc3nccc(NC4CCCCC4)n3)c2)c1,binding,competition with immobilised ligand,10 µM,100
O=C(Nc1c[nH]nc1C(=O)NC1CCNCC1)c1cc(F)cc(F)c1,binding,competition with immobilised ligand,1 µM,100
CN(C)C(=O)Cn1cc(-c2nc([C@@](C)(c3ccc(-c4cnc(N)nc4)cc3)C3CC3)no2)cn1,cell-free assay,competition with immobilised ligand,1 µM,83
